According to ChEMBL document CHEMBL1122774, “Tri- and tetrapeptide analogues of kinins as potential renal vasodilators” (J Med Chem, 1984):
Peptide text beside a SMILES is read from it. * marks the point of attachment. pNA = O=[N+]([O-])c1ccc(N*)cc1; Bz = O=C(c1ccccc1)*

Test system: not listed separately
Assay: Average max percent decrease in RVR (renal vascular resistance) was determined.
Details: not given
Procedure, shortened: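 Secondary protocol in anesthetized dogs. Drug given as iv infusion at progressively increasing rates, each dose level for 5 min. The maximum effect is taken as the largest percent decrease in renal vascular resistance (RVR) reached with the compound. RVR is calculated as mean arterial blood pressure / mean renal blood flow.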

Going from `N=C(N)NCCC[C@H](NC(=O)[C@H](Cc1ccccc1)NC(=O)[C@@H]1CCCN1C(=O)c1ccccc1)C(=O)Nc1ccc([N+](=O)[O-])cc1` (Bz-Pro-Phe-Arg-pNA) to `CC(Cc1ccc(O)cc1)(NC(=O)[C@@H]1CCCN1C(=O)CCCc1ccc(O)cc1)C(=O)N[C@@H](CCCN=C(N)N)C(=O)O` (stereo partly specified), the Decrease falls from 20% to 16%.

Test system: Canis familiaris
Assay: Compound was evaluated for renal vasodilator activity and represented as ED15 (intravenous administration)
Assay type: functional
Details: Canis lupus familiaris
Procedure, shortened: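 Secondary protocol in anesthetized dogs with iv infusion at progressively increasing rates, each level infused 5 min. Potency is the cumulative dose (µg/kg) that lowered renal vascular resistance (MABP / mean RBF) by 15%. Minimum change needed for significance (p = 0.95) is 16% for RVR.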

First: N=C(N)NCCC[C@H](NC(=O)[C@H](Cc1ccccc1)NC(=O)[C@@H]1CCCN1C(=O)c1ccccc1)C(=O)Nc1ccc([N+](=O)[O-])cc1 (Bz-Pro-Phe-Arg-pNA)
Second: CC(Cc1ccc(O)cc1)(NC(=O)[C@@H]1CCCN1C(=O)CCCc1ccc(O)cc1)C(=O)N[C@@H](CCCN=C(N)N)C(=O)O (stereo partly specified)
The ED15 of the first is 6.5-fold higher: 0.297 mg/kg for the first, 0.0455 mg/kg for the second.

Test system: Canis familiaris
Assay: Renal vasodilator activity in anesthetized dogs and percent change in heart rate (HR) was determined at 3 ug/kg min
Assay type: functional, Canis lupus familiaris
Details: not given
Procedure, shortened: (§1)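 Primary screen in anesthetized dogs (7-17 kg). Drug infused separately at 3, 30 and 300 µg/(kg min), each infusion lasting 5 min, at about 15-min intervals. Read-outs are renal blood flow, mean arterial blood pressure, heart rate, and RVR (MABP / mean RBF), as percent change. Significance thresholds are defined per number of dogs; n = 1-3 dogs.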

Going from `N=C(N)NCCC[C@H](NC(=O)[C@H](Cc1ccccc1)NC(=O)[C@@H]1CCCN1C(=O)c1ccccc1)C(=O)Nc1ccc([N+](=O)[O-])cc1` (Bz-Pro-Phe-Arg-pNA) to `CC(Cc1ccc(O)cc1)(NC(=O)[C@@H]1CCCN1C(=O)CCCc1ccc(O)cc1)C(=O)N[C@@H](CCCN=C(N)N)C(=O)O` (stereo partly specified), the Change rises from 0% to 3.5%.

Test system: Canis familiaris
Assay: Renal vasodilator activity in anesthetized dogs and percent change in heart rate (HR) was determined at 30 ug/kg min
Assay type: functional, Canis lupus familiaris
Details: not given
Procedure, shortened: as §1

First: N=C(N)NCCC[C@H](NC(=O)[C@H](Cc1ccccc1)NC(=O)[C@@H]1CCCN1C(=O)c1ccccc1)C(=O)Nc1ccc([N+](=O)[O-])cc1 (Bz-Pro-Phe-Arg-pNA)
Second: CC(Cc1ccc(O)cc1)(NC(=O)[C@@H]1CCCN1C(=O)CCCc1ccc(O)cc1)C(=O)N[C@@H](CCCN=C(N)N)C(=O)O (stereo partly specified)
The Change of the first is higher: -3% for the first, -7.5% for the second.

Test system: Canis familiaris
Assay: Renal vasodilator activity in anesthetized dogs and percent change in heart rate (HR) was determined at 300 ug/kg min
Assay type: functional, Canis lupus familiaris
Details: not given
Procedure, shortened: as §1

Compared with `N=C(N)NCCC[C@H](NC(=O)[C@H](Cc1ccccc1)NC(=O)[C@@H]1CCCN1C(=O)c1ccccc1)C(=O)Nc1ccc([N+](=O)[O-])cc1` (Bz-Pro-Phe-Arg-pNA), `CC(Cc1ccc(O)cc1)(NC(=O)[C@@H]1CCCN1C(=O)CCCc1ccc(O)cc1)C(=O)N[C@@H](CCCN=C(N)N)C(=O)O` (stereo partly specified) is higher in Change: -10% for the first, 2.4% for the second.

Test system: Canis familiaris
Assay: Renal vasodilator activity in anesthetized dogs and percent change in mean arterial blood pressure (MABP) was determined at 3 ug/kg min
Assay type: functional, Canis lupus familiaris
Details: not given
Procedure, shortened: as §1

Going from `N=C(N)NCCC[C@H](NC(=O)[C@H](Cc1ccccc1)NC(=O)[C@@H]1CCCN1C(=O)c1ccccc1)C(=O)Nc1ccc([N+](=O)[O-])cc1` (Bz-Pro-Phe-Arg-pNA) to `CC(Cc1ccc(O)cc1)(NC(=O)[C@@H]1CCCN1C(=O)CCCc1ccc(O)cc1)C(=O)N[C@@H](CCCN=C(N)N)C(=O)O` (stereo partly specified), the Change falls from 1.2% to -2.5%.

Test system: Canis familiaris
Assay: Renal vasodilator activity in anesthetized dogs and percent change in mean arterial blood pressure (MABP) was determined at 30 ug/kg min
Assay type: functional, Canis lupus familiaris
Details: not given
Procedure, shortened: as §1

First: N=C(N)NCCC[C@H](NC(=O)[C@H](Cc1ccccc1)NC(=O)[C@@H]1CCCN1C(=O)c1ccccc1)C(=O)Nc1ccc([N+](=O)[O-])cc1 (Bz-Pro-Phe-Arg-pNA)
Second: CC(Cc1ccc(O)cc1)(NC(=O)[C@@H]1CCCN1C(=O)CCCc1ccc(O)cc1)C(=O)N[C@@H](CCCN=C(N)N)C(=O)O (stereo partly specified)
The Change of the first is higher: 1.5% for the first, -3% for the second.

Test system: Canis familiaris
Assay: Renal vasodilator activity in anesthetized dogs and percent change in mean arterial blood pressure (MABP) was determined at 300 ug/kg min
Assay type: functional, Canis lupus familiaris
Details: not given
Procedure, shortened: as §1

First: N=C(N)NCCC[C@H](NC(=O)[C@H](Cc1ccccc1)NC(=O)[C@@H]1CCCN1C(=O)c1ccccc1)C(=O)Nc1ccc([N+](=O)[O-])cc1 (Bz-Pro-Phe-Arg-pNA)
Second: CC(Cc1ccc(O)cc1)(NC(=O)[C@@H]1CCCN1C(=O)CCCc1ccc(O)cc1)C(=O)N[C@@H](CCCN=C(N)N)C(=O)O (stereo partly specified)
The Change of the first is lower: -26.6% for the first, 1% for the second.

Test system: Canis familiaris
Assay: Renal vasodilator activity in anesthetized dogs and percent change in renal blood flow (RBF) was determined at 3 ug/kg min
Assay type: functional, Canis lupus familiaris, Kidney
Details: not given
Procedure, shortened: as §1

Going from `N=C(N)NCCC[C@H](NC(=O)[C@H](Cc1ccccc1)NC(=O)[C@@H]1CCCN1C(=O)c1ccccc1)C(=O)Nc1ccc([N+](=O)[O-])cc1` (Bz-Pro-Phe-Arg-pNA) to `CC(Cc1ccc(O)cc1)(NC(=O)[C@@H]1CCCN1C(=O)CCCc1ccc(O)cc1)C(=O)N[C@@H](CCCN=C(N)N)C(=O)O` (stereo partly specified), the Change rises from 1.9% to 20%.

Test system: Canis familiaris
Assay: Renal vasodilator activity in anesthetized dogs and percent change in renal blood flow (RBF) was determined at 30 ug/kg min
Assay type: functional, Canis lupus familiaris, Kidney
Details: not given
Procedure, shortened: as §1

Going from `N=C(N)NCCC[C@H](NC(=O)[C@H](Cc1ccccc1)NC(=O)[C@@H]1CCCN1C(=O)c1ccccc1)C(=O)Nc1ccc([N+](=O)[O-])cc1` (Bz-Pro-Phe-Arg-pNA) to `CC(Cc1ccc(O)cc1)(NC(=O)[C@@H]1CCCN1C(=O)CCCc1ccc(O)cc1)C(=O)N[C@@H](CCCN=C(N)N)C(=O)O` (stereo partly specified), the Change rises from 4.8% to 28%.

Test system: Canis familiaris
Assay: Renal vasodilator activity in anesthetized dogs and percent change in renal blood flow (RBF) was determined at 300 ug/kg min
Assay type: functional, Canis lupus familiaris, Kidney
Details: not given
Procedure, shortened: as §1

First: N=C(N)NCCC[C@H](NC(=O)[C@H](Cc1ccccc1)NC(=O)[C@@H]1CCCN1C(=O)c1ccccc1)C(=O)Nc1ccc([N+](=O)[O-])cc1 (Bz-Pro-Phe-Arg-pNA)
Second: CC(Cc1ccc(O)cc1)(NC(=O)[C@@H]1CCCN1C(=O)CCCc1ccc(O)cc1)C(=O)N[C@@H](CCCN=C(N)N)C(=O)O (stereo partly specified)
The Change of the first is lower: 27% for the first, 28% for the second.

Test system: Canis familiaris
Assay: Renal vasodilator activity in anesthetized dogs and percent change in renal vascular resistance (RVR) was determined at 3 ug/kg min
Assay type: functional, Canis lupus familiaris
Details: not given
Procedure, shortened: as §1

First: N=C(N)NCCC[C@H](NC(=O)[C@H](Cc1ccccc1)NC(=O)[C@@H]1CCCN1C(=O)c1ccccc1)C(=O)Nc1ccc([N+](=O)[O-])cc1 (Bz-Pro-Phe-Arg-pNA)
Second: CC(Cc1ccc(O)cc1)(NC(=O)[C@@H]1CCCN1C(=O)CCCc1ccc(O)cc1)C(=O)N[C@@H](CCCN=C(N)N)C(=O)O (stereo partly specified)
The Change of the first is higher: 0% for the first, -19% for the second.

Test system: Canis familiaris
Assay: Renal vasodilator activity in anesthetized dogs and percent change in renal vascular resistance (RVR) was determined at 300 ug/kg min
Assay type: functional, Canis lupus familiaris
Details: not given
Procedure, shortened: as §1

Compared with `N=C(N)NCCC[C@H](NC(=O)[C@H](Cc1ccccc1)NC(=O)[C@@H]1CCCN1C(=O)c1ccccc1)C(=O)Nc1ccc([N+](=O)[O-])cc1` (Bz-Pro-Phe-Arg-pNA), `CC(Cc1ccc(O)cc1)(NC(=O)[C@@H]1CCCN1C(=O)CCCc1ccc(O)cc1)C(=O)N[C@@H](CCCN=C(N)N)C(=O)O` (stereo partly specified) is higher in Change: -38.7% for the first, -17% for the second.

Test system: Canis familiaris
Assay: Renal vasodilator activity in anesthetized dogs and percent change in renal vascular resistance (RVR) was determined at 30 ug/kg min
Assay type: functional, Canis lupus familiaris
Details: not given
Procedure, shortened: as §1

Going from `N=C(N)NCCC[C@H](NC(=O)[C@H](Cc1ccccc1)NC(=O)[C@@H]1CCCN1C(=O)c1ccccc1)C(=O)Nc1ccc([N+](=O)[O-])cc1` (Bz-Pro-Phe-Arg-pNA) to `CC(Cc1ccc(O)cc1)(NC(=O)[C@@H]1CCCN1C(=O)CCCc1ccc(O)cc1)C(=O)N[C@@H](CCCN=C(N)N)C(=O)O` (stereo partly specified), the Change falls from -3% to -20%.

Test system: not listed separately
Assay: Ratio of ED20 of MABP (mean arterial blood pressure) to the ED15 of RVR ( renal vascular resistance).
Assay type: functional
Details: not given
Procedure, shortened: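 Anesthetized dogs in the secondary cumulative-infusion protocol, each dose level 5 min. Selectivity ratio is the dose giving a 20% change in mean arterial blood pressure divided by the cumulative dose lowering renal vascular resistance 15% (RVR ED15).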

With `CC(Cc1ccc(O)cc1)(NC(=O)[C@@H]1CCCN1C(=O)CCCc1ccc(O)cc1)C(=O)N[C@@H](CCCN=C(N)N)C(=O)O` (stereo partly specified) the Ratio was >1665.

Test system: not listed separately
Assay: Ratio of ED30 of iliac vascular resistant (IVR) to the ED15 of RVR (renal vascular resistance)
Assay type: functional
Details: not given
Procedure, shortened: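 Anesthetized dogs in the secondary cumulative-infusion protocol, each dose level 5 min. Selectivity ratio is the dose giving a 30% change in iliac vascular resistance divided by the RVR ED15, the cumulative dose decreasing renal vascular resistance by 15%.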

First: N=C(N)NCCC[C@H](NC(=O)[C@H](Cc1ccccc1)NC(=O)[C@@H]1CCCN1C(=O)c1ccccc1)C(=O)Nc1ccc([N+](=O)[O-])cc1 (Bz-Pro-Phe-Arg-pNA)
Second: CC(Cc1ccc(O)cc1)(NC(=O)[C@@H]1CCCN1C(=O)CCCc1ccc(O)cc1)C(=O)N[C@@H](CCCN=C(N)N)C(=O)O (stereo partly specified)
The Ratio of the first is higher: > 20 for the first, < 9 for the second.
